Converted amounts (≈) assume the structure as drawn. The source made the active and inactive calls. The calls are words filed in the database; no cut-off is given here.
How the values were obtained:
[1] = target: 3',5'-cyclic-AMP phosphodiesterase 4B (Homo sapiens, UniProt Q07343); assay: Inhibition of recombinant human PDE4B1 using [3H]-cAMP as substrate […] measured after 60 mins by scintillation proximity assay
Outline: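 Compounds ranged from 10 μM to 10 pM. The reaction was started with PDE4 enzyme and run 60 min at room temperature with agitation (about 10−20% conversion), then stopped with SPA beads. [3H]-AMP was counted by scintillation.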

[2] = Inhibition of PDE4 in human whole blood PBMC assessed as reduction in LPS-induced TNFalpha production after 24 hrs by ELISA
Outline: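 Heparinized whole blood from healthy donors was preincubated with LPS (1 μg/mL final) at 37 °C for 10 min. It was then added to compounds in DMSO and incubated 24 h at 37 °C with agitation, then centrifuged. Serum TNF-α was measured by sandwich ELISA with TMB read-out at 450 nm. Experiments were done 2−3 times and duplicates were averaged.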

Lung [3] = assay: Drug level in Sprague-Dawley rat lung at 1000 ug/kg, it administered as dry powder measured over 24 hrs post dose; format: ADME, tissue-based; conditions: in vivo, inhaled_or_intranasal, 1 mg/kg
Outline: (§1)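 Dry powder (5% w/w with lactose) was given intratracheally to rats. Compound was recovered from lung biopsies at times over a 24 h period and expressed as percentage of the total administered dose.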

Rattus norvegicus [4] = assay: (§2) Antiinflammatory activity in Sprague-Dawley rat LPS-induced neutrophilia model assessed as inhibition of LPS-induced increase in netrophils in bronchoalveolar lavage at 100 to 3000 ug/kg, it administered as single dose via dry powder insufflator dosed 1 to 18 hrs prior to nebulized LPS challenge measured after 4 hrs by flow cytometric analysis; format: functional
Outline: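 Male Sprague-Dawley rats (230−280 g, fasted) were anaesthetized with isoflurane. Micronized compound co-mixed with lactose (5 mg of mix) was insufflated intratracheally through a cannula with 5 mL air. One or 18 h later, LPS solution (30 mL) was nebulized into a chamber over 40 min. After 4 h, BAL was done with 2 × 2 mL PBS and neutrophils were counted by flow cytometry. Controls were lactose alone and fluticasone (10% in lactose).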

Mustela putorius furo [5] = assay: Toxicity in it dosed ferret assessed as emesis administered as dry powder co-mixtured with lactose after 1 hr post dose; format: organism-based; conditions: in vivo, inhaled_or_intranasal
[6] = Apparent permeability of the compound by PAMPA assay; format: physicochemical
Rattus norvegicus [7] = assay: Pro-inflammatory activity in Sprague-Dawley rat assessed as increase in neutrophils in bronchoalveolar lavage at 3000 ug/kg, it administered as single dose via dry powder insufflator after 18 hrs post dose by flow cytometric analysis relative to basal level; format: ADME; conditions: in vivo, inhaled_or_intranasal, 3 mg/kg
Outline: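 Fasted male Sprague-Dawley rats (230−280 g) under isoflurane received 5 mg […] co-mixed with lactose, delivered intratracheally by DP-4 insufflator with 5 mL air. 18 h later, LPS (1:100 dilution of 10 mg/mL in PBS; 30 mL) was nebulized in chambers over 40 min. BAL was taken 4 h later and neutrophils were counted by flow cytometry. Lactose-only control.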

[8] = Half life in Sprague-Dawley rat at 500 ug/kg, iv; format: ADME; conditions: in vivo, 0.5 mg/kg
[9] = Plasma concentration in Sprague-Dawley rat at 1000 ug/kg, it measured up to 1 hr post dose; format: ADME, cell-free; conditions: inhaled or intranasal, 1 mg/kg
[10] = Thermodynamic solubility of the compound at 37 degC
Lung [11] = assay: Drug level in Sprague-Dawley rat lung at 1000 ug/kg, it administered as dry powder measured up to 6 hrs post dose; format: ADME, tissue-based; conditions: in vivo, inhaled_or_intranasal, 1 mg/kg; outline: as §1
Rattus norvegicus [12] = assay: Pro-inflammatory activity in Sprague-Dawley rat assessed as increase in neutrophils in bronchoalveolar lavage at 1000 ug/kg, it administered as single dose via dry powder insufflator after 18 hrs post dose by flow cytometric analysis relative to basal level; format: ADME; conditions: in vivo, inhaled_or_intranasal, 1 mg/kg
[13] = AUC in Sprague-Dawley rat at 500 ug/kg, iv; format: ADME; conditions: in vivo, 0.5 mg/kg
Rattus norvegicus [14] = assay: as §2, with “1000” for “100 to 3000”, “administered” for “administered as”, “as microspray” for “via dry powder insufflator”, “hr” for “to 18 hrs”; format: functional
Outline: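 Compound was suspended in PBS with 0.2% Tween 80, homogenized, and lower doses were made by 1:10 dilution. Rats (male Sprague-Dawley, 230−280 g, fasted, isoflurane) received 0.2 mL intratracheally by microsprayer, about 1 cm above the carina. Nebulized LPS challenge (30 mL over 40 min) followed 1 h later. BAL neutrophils were counted by flow cytometry 4 h after challenge.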

Lung [15] = assay: Drug level in Sprague-Dawley rat lung at 1000 ug/kg, it administered as dry powder measured at 6 hrs post dose; format: ADME, tissue-based; conditions: in vivo, inhaled_or_intranasal, 1 mg/kg; outline: as §1
[16] = Volume of distribution at steady state in Sprague-Dawley rat at 500 ug/kg, iv; format: ADME; conditions: in vivo, 0.5 mg/kg, read-out: Vdss
[17] = Cmax in Sprague-Dawley rat at 500 ug/kg, iv; format: ADME; parameters: dose 500 ug/kg, route intravenous; conditions: in vivo, 0.5 mg/kg
[18] = Clearance in Sprague-Dawley rat at 500 ug/kg, iv; format: ADME; conditions: in vivo, 0.5 mg/kg
Mustela putorius furo [19] = assay: Toxicity in ferret assessed as emesis at 30 ug/kg, it administered as dry powder co-mixtured with lactose after 1 hr post dose; conditions: in vivo, inhaled_or_intranasal, 0.03 mg/kg
Lung [20] = assay: Drug level in Sprague-Dawley rat lung at 1000 ug/kg, it administered as dry powder measured up to 18 hrs post dose; format: ADME, tissue-based; conditions: in vivo, inhaled_or_intranasal, 1 mg/kg; outline: as §1
Rattus norvegicus [21] = species: Rattus norvegicus; conditions: Sprague-Dawley, 2000 ug/kg
Rattus norvegicus [22] = species: Rattus norvegicus; conditions: Sprague-Dawley, 2000 ug/kg; remark: listed apart in the source
[23] = Thermodynamic solubility of the compound at 22 degC; format: physicochemical; conditions: read-out: Therm_solubility

Chain of 3',5'-cyclic-AMP phosphodiesterase 4B (Q07343 whole entry): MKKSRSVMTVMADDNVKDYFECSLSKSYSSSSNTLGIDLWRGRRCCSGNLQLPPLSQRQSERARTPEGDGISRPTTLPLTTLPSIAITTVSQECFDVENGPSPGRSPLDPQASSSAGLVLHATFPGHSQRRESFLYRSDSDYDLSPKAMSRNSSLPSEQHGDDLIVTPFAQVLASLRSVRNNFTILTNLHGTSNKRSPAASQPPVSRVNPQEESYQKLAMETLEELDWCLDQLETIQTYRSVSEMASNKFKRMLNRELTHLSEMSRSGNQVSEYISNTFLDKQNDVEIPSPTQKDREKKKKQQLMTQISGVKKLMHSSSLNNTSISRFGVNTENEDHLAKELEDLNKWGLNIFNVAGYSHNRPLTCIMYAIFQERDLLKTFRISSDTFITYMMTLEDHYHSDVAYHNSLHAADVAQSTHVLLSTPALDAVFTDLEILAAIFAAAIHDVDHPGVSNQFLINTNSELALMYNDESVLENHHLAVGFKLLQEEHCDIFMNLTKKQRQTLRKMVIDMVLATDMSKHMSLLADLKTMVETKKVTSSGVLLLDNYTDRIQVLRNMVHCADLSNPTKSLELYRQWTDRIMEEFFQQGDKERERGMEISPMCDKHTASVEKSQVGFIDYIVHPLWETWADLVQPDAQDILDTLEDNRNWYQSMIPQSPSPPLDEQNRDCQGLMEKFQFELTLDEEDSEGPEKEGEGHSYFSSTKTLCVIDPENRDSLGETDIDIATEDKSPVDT

Structure (SMILES)	IC50 [1] [nM]	IC50 [2] [nM]	other results
COc1cccc(Nc2cc(-c3ccccc3)nc3c2C(=O)NCC3C)c1 (centres undefined)	640	–	–
COc1cccc(Nc2nc(-c3ccccc3)nc3c2C(=O)NCC3)c1	52	40	–
CNC(=O)c1cnc(-c2ccccc2)cc1Nc1cccc2ncccc12	5800	–	–
N#Cc1cccc(Nc2cc(-c3ccccc3)nc3c2C(=O)NCC3)c1	3.3	13	–
COc1cc(Nc2cc(-c3ccccc3)nc3c2C(=O)NCC3)cc(OC)c1	27	–	–
COc1cccc(Nc2cc(C3CC3)nc3c2C(=O)NCC3)c1	8.5	–	–
COc1cc(Nc2cc(-c3ccccc3)nc3c2C(=O)NCC3)ccc1C(=O)O	2.3	9.9	–
COc1cccc(Nc2cc(-c3cc[n+]([O-])cc3)nc3c2C(=O)NCC3)c1	51	–	–
Cn1nc(Nc2cc(-c3ccccc3)nc3c2C(=O)NCC3)c2cccnc21	11	–	–
O=C(Nc1c(Cl)cncc1Cl)c1ccc(OC(F)F)c(OCC2CC2)c1 [ROFLUMILAST]	–	4	inhibition (Rattus norvegicus [21]): inactive; inhibition in vivo at 1 mg/kg (Rattus norvegicus [14]): 80%; inhibition (Rattus norvegicus [22]): Active; solubility thermodynamic [23]: 0.52 µg/mL (≈ 1.29 µM)
O=C1NCCc2nc(-c3ccccc3)cc(Nc3cccc(CO)c3)c21	24	–	–
O=C1NCCc2nc(-c3ccccc3)cc(Nc3cccc4ccccc34)c21	11	–	–
COc1cccc(Nc2cc(-c3cccc(-c4cc(C(=O)O)ccc4O)c3)nc3c2C(=O)NCC3)c1	9.6	140	–
COc1cccc(Nc2cc(-c3cccc(OC)c3)nc3c2/C(=N/O)NCC3)c1	2000	–	–
COc1cccc(Nc2cc(-c3ccncc3)nc3c2C(=O)NCC3)c1	3.6	6.5	–
O=C1NCCc2nc(-c3ccccc3)cc(Nc3nn(-c4ccccc4)c4ncccc34)c21	56	–	–
NC(=O)c1cnc(-c2ccccc2)cc1Nc1cccc2ncccc12	35	–	–

More lines, in order of falling IC50 [1], values ahead:

IC50 [1] [nM]	IC50 [2] [nM]	Structure (SMILES)	other results
2.3	4.8	O=C1NCCc2nc(-c3ccccc3)cc(Nc3ccc4ncccc4c3)c21	–
1.6	3.4	COc1cccc(Nc2cc(-c3cccc(Sc4cccc(OC)c4)c3)nc3c2C(=O)NCC3)c1	–
1.5	4.2	NC(=O)c1ccc(Nc2cc(-c3ccccc3)nc3c2C(=O)NCC3)cc1	–
0.96	0.92	O=C1NCCc2nc(-c3ccccc3)cc(Nc3cccc4ncccc34)c21	–
0.89	17	N#C/N=C1\NCCc2nc(-c3ccc(F)c(F)c3)cc(Nc3cccc4ncccc34)c21	–
0.27	0.46	O=C(NC1CC1)c1cccc(-c2cccc(-c3cc(Nc4ccnc5ccccc45)c4c(n3)CCNC4=O)c2)c1	–
0.17	0.12	O=C(NC1CC1)c1cccc(-c2cccc(-c3cc(Nc4cccc5ncccc45)c4c(n3)CCNC4=O)c2)c1	Drug uptake (Lung [3]): 15%; Imax (Rattus norvegicus [4]): 35%; Activity (Mustela putorius furo [5]): Dose-dependent effect; Papp [6]: 0.15 ×10⁻⁶ cm/s; fold change (FC) (Rattus norvegicus [7]): 1.3; half-life [8]: 54 min; concentration at 1 h [9]: < 5 ng/mL; solubility thermodynamic [10]: 4 µg/mL (≈ 7.61 µM); Drug uptake (Lung [11]): 36%; fold change (FC) (Rattus norvegicus [12]): 0.7; AUC [13]: 108 ng·h/mL; inhibition in vivo at 1 mg/kg (Rattus norvegicus [14]): 58%; Drug uptake (Lung [15]): 20%; Vd [16]: 3.9 L/kg; Cmax [17]: 118 ng/mL; clearance [18]: 79 mL/min/kg; Activity (Mustela putorius furo [19]): Non-Toxic; Drug uptake (Lung [20]): 18%
0.11	0.52	O=C(O)c1ccc(-c2cccc(-c3cc(Nc4cccc5ncccc45)c4c(n3)CCNC4=O)c2)cc1	–
0.11	0.36	CN(C)CCCNC(=O)c1cccc(-c2cccc(-c3cc(Nc4cccc5ncccc45)c4c(n3)CCNC4=O)c2)c1	–
0.045	0.075	O=C(NC1CC1)c1cccc(-c2cccc(-c3cc(Nc4cccc5c4ccc[n+]5[O-])c4c(n3)CCNC4=O)c2)c1	–

Reference: ChEMBL document CHEMBL4033796, “4-Amino-7,8-dihydro-1,6-naphthyridin-5(6 H)-ones as Inhaled Phosphodiesterase Type 4 (PDE4) Inhibitors: Structural Biology and Structure-Activity Relationships” (J Med Chem, 2018)
